Reference: ChEMBL document CHEMBL1158533, “Pyrazolylthiazole as DeltaF508-cystic fibrosis transmembrane conductance regulator correctors with improved hydrophilicity compared to bithiazoles” (J Med Chem, 2010)

Assays:
[1] = Octanol-water partition coefficient, log P by reverse-phase HPLC analysis; type: physicochemical
In short: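 logP derived from reverse-phase HPLC capacity factor: logk from measured retention time, converted via a calibration curve of standards with known logP versus their logk values.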

[2] = biological target: Cystic fibrosis transmembrane conductance regulator (Homo sapiens, UniProt P13569); test: Binding affinity to human CFTR F508 deletion mutant expressed in FRT cells assessed as increase in iodine influx after 16 to 20 hrs by fluorescence assay; type: cell-based
In short: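 FRT cells stably coexpressing human ΔF508-CFTR and halide sensor YFP-H148Q/I152L, grown 24 h at 37 °C, then incubated 16–20 h with test compound. Washed in PBS, then 20 min in PBS with forskolin (20 μM) and genistein (50 μM). Fluorescence (ex 500, em 535 nm) recorded 2 s baseline, then 12 s after I⁻-substituted PBS addition; initial I⁻ influx rate from exponential regression; EC50 and Vmax from concentration dependence.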

Sequence of Cystic fibrosis transmembrane conductance regulator (P13569 whole entry, looked up): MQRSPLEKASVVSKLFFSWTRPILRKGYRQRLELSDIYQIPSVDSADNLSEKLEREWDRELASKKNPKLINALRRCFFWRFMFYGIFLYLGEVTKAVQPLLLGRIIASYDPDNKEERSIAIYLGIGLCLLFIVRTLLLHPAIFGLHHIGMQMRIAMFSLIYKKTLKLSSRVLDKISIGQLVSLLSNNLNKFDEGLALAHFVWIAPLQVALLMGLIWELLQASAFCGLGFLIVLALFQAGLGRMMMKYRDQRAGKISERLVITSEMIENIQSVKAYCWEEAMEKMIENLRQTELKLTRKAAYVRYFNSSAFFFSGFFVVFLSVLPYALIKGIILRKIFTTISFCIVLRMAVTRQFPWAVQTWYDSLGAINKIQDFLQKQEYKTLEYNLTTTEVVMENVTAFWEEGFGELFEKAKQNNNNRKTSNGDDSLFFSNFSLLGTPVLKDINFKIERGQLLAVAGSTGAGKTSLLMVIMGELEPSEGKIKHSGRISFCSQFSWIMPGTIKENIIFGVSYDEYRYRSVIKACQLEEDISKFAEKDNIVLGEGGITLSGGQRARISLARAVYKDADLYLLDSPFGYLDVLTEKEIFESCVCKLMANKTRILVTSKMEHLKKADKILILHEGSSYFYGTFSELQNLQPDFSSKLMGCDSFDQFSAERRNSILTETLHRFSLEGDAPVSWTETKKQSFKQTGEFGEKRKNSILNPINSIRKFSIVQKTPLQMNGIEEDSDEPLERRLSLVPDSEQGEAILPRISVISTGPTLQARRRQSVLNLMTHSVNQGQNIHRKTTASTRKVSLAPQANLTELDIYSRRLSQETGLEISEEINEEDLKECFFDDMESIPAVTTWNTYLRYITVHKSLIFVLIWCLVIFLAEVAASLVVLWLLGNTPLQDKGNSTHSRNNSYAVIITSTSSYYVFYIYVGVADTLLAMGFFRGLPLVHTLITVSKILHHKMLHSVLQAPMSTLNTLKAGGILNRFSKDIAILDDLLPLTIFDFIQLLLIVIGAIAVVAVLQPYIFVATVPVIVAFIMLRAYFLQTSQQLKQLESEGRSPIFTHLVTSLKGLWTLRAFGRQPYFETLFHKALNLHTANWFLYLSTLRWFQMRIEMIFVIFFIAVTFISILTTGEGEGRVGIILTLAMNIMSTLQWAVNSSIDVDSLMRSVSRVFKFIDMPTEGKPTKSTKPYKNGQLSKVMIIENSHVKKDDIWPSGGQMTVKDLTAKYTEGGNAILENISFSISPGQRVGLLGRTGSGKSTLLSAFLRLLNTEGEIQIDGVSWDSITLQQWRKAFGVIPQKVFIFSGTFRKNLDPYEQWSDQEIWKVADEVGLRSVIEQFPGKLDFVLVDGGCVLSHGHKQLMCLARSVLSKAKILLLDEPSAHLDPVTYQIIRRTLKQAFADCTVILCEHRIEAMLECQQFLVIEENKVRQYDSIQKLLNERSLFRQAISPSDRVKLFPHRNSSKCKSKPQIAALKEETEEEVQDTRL

logP [1] | EC50 [2] [nM] | Structure (SMILES)
5.52 | 3400 | COc1ccc(NC(=O)c2cc(-c3sc(NC(=O)C(C)(C)C)nc3C)n(-c3ccc(Br)cc3)n2)cc1
– | 8500 | CCOC(=O)c1cc(-c2sc(NC(=O)C(C)(C)C)nc2C)nn1Cc1ccccc1
– | 700 | COc1ccc(Cl)cc1Nc1nc(-c2sc(NC(=O)C(C)(C)C)nc2C)cs1
– | 300 | COc1ccc(Cl)cc1Nc1nc2c(s1)CCCc1nc(NC(=O)C(C)(C)C)sc1-2
